ChEMBL document CHEMBL2062411, “Structure-activity relationship study of selective excitatory amino acid transporter subtype 1 (EAAT1) inhibitor 2-amino-4-(4-methoxyphenyl)-7-(naphthalen-1-yl)-5-oxo-5,6,7,8-tetrahydro-4H-chromene-3-carbonitrile (UCPH-101) and absolute configurational assignment using infrared and vibrational …” (J Med Chem, 2012)

Legend:
Format in all cases: cell-based
[1] = target: Excitatory amino acid transporter 1 (Homo sapiens, UniProt P43003); test: Inhibition of human EAAT1 expressed in HEK293 cells assessed as inhibition of 3[H]-D-Aspartate uptake after 6 mins by scintillation counting method
Sequence of Excitatory amino acid transporter 1 (P43003 whole entry): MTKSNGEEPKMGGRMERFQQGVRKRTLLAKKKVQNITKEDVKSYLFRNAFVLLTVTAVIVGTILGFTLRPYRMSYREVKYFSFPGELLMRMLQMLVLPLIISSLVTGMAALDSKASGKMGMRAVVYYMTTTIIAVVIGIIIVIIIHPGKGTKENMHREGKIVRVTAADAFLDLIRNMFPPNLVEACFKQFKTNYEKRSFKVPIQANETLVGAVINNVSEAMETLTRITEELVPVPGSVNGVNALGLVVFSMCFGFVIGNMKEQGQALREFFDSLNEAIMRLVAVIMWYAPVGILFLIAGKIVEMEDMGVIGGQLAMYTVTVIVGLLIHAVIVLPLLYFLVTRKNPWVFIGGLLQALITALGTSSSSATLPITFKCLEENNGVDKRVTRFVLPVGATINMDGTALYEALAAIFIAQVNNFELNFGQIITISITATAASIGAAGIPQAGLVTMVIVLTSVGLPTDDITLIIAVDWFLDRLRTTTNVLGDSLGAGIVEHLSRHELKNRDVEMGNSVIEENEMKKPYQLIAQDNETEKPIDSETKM
Method in brief: (§1)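 HEK293 cell lines expressing EAAT1, EAAT2 or EAAT3 were cultured and assayed for [³H]-D-aspartate uptake, following an earlier published protocol. Inhibition is reported as IC50 in μM, with pIC50 ± SEM.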

[2] = target: Excitatory amino acid transporter 2 (Homo sapiens, UniProt P43004); test: Inhibition of human EAAT2 expressed in HEK293 cells assessed as inhibition of 3[H]-D-Aspartate uptake after 6 mins by scintillation counting method; method in brief: as §1
Sequence of Excitatory amino acid transporter 2 (P43004 whole entry): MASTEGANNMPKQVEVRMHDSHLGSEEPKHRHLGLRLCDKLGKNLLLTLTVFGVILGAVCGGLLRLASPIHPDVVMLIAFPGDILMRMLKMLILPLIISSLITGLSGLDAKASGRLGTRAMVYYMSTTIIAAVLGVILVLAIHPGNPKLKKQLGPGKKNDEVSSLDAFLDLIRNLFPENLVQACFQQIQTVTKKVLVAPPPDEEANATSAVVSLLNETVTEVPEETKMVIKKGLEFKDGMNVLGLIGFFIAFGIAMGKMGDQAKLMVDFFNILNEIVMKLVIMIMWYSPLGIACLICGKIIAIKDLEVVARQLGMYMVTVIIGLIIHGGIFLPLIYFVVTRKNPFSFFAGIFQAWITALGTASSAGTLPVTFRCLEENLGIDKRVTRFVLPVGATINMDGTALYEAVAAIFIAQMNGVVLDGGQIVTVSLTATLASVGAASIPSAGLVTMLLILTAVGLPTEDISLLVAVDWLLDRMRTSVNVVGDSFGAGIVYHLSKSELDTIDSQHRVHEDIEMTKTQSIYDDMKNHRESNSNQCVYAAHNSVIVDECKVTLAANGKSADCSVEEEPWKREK

[3] = target: T1, Excitatory amino acid transporter 3 (Homo sapiens, UniProt P43005); test: Inhibition of human EAAT3 expressed in HEK293 cells assessed as inhibition of 3[H]-D-Aspartate uptake after 6 mins by scintillation counting method; method in brief: as §1
T1 sequence (P43005 whole entry): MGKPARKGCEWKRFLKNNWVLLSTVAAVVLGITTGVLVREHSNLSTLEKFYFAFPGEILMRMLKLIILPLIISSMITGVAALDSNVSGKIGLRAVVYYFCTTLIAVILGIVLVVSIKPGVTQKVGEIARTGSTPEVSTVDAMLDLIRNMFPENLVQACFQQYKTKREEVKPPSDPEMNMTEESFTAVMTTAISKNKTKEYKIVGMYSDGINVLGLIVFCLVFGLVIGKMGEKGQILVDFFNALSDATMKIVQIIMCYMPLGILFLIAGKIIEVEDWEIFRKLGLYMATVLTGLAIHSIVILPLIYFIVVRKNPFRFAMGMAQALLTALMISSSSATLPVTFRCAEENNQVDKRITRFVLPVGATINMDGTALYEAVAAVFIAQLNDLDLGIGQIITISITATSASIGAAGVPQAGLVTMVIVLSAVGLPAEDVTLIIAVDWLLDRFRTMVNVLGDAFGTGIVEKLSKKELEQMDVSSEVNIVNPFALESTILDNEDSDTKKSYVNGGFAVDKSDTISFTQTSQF

Structure (SMILES) | IC50 ([1]; read-out: IC50) [µM] | IC50 [2] [µM] | IC50 ([1]; read-out: pIC50 (converted)) [µM] | IC50 [3] [µM]
CC1(C)C(C#N)=C(N)OC2=C1C(=O)CC(c1ccccc1)C2 (stereo unspecified) | > 300 |  |  | 
C[C@@H](c1ccccc1)N1CC(=O)C2=C(C1)OC(N)=C(C#N)[C@@H]2c1ccccc1 |  | > 300 | > 316 | > 300
N#CC1=C(N)OC2=C(C(=O)CN(c3ccccc3)C2)C1c1ccccc1 (stereo unspecified) |  | > 100 | > 100 | > 100
N#CC1=C(N)OC2=C(C(=O)OC(c3ccccc3)C2)C1c1ccccc1 (stereo unspecified) | > 300 |  |  | 
N#CC1=C(N)OC2=C(C(=O)CN(C(=O)c3ccccc3)C2)C1c1ccccc1 (stereo unspecified) |  | > 100 | > 100 | > 100
N#CC1=C(N)OC2=C(C(=O)NC(c3ccccc3)C2)C1c1ccccc1 (stereo unspecified) | > 300 |  |  | 

The remaining lines, values ahead:

IC50 ([1]; read-out: IC50) [µM] | IC50 [2] [µM] | IC50 ([1]; read-out: pIC50 (converted)) [µM] | IC50 [3] [µM] | Structure (SMILES)
 | > 300 | > 316 | > 300 | C[C@H](c1ccccc1)N1CC(=O)C2=C(C1)OC(N)=C(C#N)[C@@H]2c1ccccc1
 | > 300 | 3.72 | > 300 | C[C@H](c1ccccc1)N1CC(=O)C2=C(C1)OC(N)=C(C#N)[C@H]2c1ccccc1
 | > 300 | 16.2 | > 300 | N#CC1=C(N)OC2=C(C(=O)CN(Cc3ccccc3)C2)C1c1ccccc1 (stereo unspecified)
0.42 |  |  |  | CC1C(C#N)=C(N)OC2=C1C(=O)CC(c1cccc3ccccc13)C2 (stereo unspecified)
3.9 |  |  |  | N#CC1=C(N)OC2=C(C(=O)CC(c3ccccc3)C2)C1c1ccccc1 (stereo unspecified)
 | > 300 | 5.25 | > 300 | C[C@@H](c1ccccc1)N1CC(=O)C2=C(C1)OC(N)=C(C#N)[C@H]2c1ccccc1
